# ChEMBL document CHEMBL3286292, “Synthesis and antimicrobial activity of amine linked bis- and tris-heterocycles” (2014)
# Activity calls are given as the source filed them. The rule behind the calls is not given here.
# Assays:
# Type in all cases: functional
# [1] = tested on: Staphylococcus aureus; assay: Antibacterial activity against Staphylococcus aureus assessed as growth inhibition at 25 ug/well after 24 hrs by agar well diffusion method; conditions: for zone of inhibition at 25 µg/disc: read-out: DIZ
# In short: (§1)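 Agar well diffusion on […] swabbed with a 24 h broth culture. Samples were dissolved in DMSO and loaded at three per-well amounts into 6 mm wells. Incubation was 37 °C for 24 h, then inhibition zone diameter was read in mm. DMSO served as the negative control. Runs were in duplicate and averaged.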
# [2] = tested on: Staphylococcus aureus; assay: Antibacterial activity against Staphylococcus aureus assessed as growth inhibition at 50 ug/well after 24 hrs by agar well diffusion method; conditions: for zone of inhibition at 50 µg/disc: read-out: DIZ; in short: as §1
# [3] = tested on: Staphylococcus aureus; assay: Antibacterial activity against Staphylococcus aureus assessed as growth inhibition at 100 ug/well after 24 hrs by agar well diffusion method; conditions: for zone of inhibition at 100 µg/disc: read-out: DIZ; in short: as §1
# [4] = tested on: Bacillus subtilis; assay: Antibacterial activity against Bacillus subtilis assessed as growth inhibition at 25 ug/well after 24 hrs by agar well diffusion method; conditions: for zone of inhibition at 25 µg/disc: read-out: DIZ; in short: as §1
# [5] = tested on: Bacillus subtilis; assay: Antibacterial activity against Bacillus subtilis assessed as growth inhibition at 50 ug/well after 24 hrs by agar well diffusion method; conditions: for zone of inhibition at 50 µg/disc: read-out: DIZ; in short: as §1
# [6] = tested on: Bacillus subtilis; assay: Antibacterial activity against Bacillus subtilis assessed as growth inhibition at 100 ug/well after 24 hrs by agar well diffusion method; conditions: for zone of inhibition at 100 µg/disc: read-out: DIZ; in short: as §1
# [7] = tested on: Pseudomonas aeruginosa; assay: Antibacterial activity against Pseudomonas aeruginosa assessed as growth inhibition at 25 ug/well after 24 hrs by agar well diffusion method; conditions: for zone of inhibition at 25 µg/disc: read-out: DIZ; in short: as §1
# [8] = tested on: Pseudomonas aeruginosa; assay: Antibacterial activity against Pseudomonas aeruginosa assessed as growth inhibition at 50 ug/well after 24 hrs by agar well diffusion method; conditions: for zone of inhibition at 50 µg/disc: read-out: DIZ; in short: as §1
# [9] = tested on: Pseudomonas aeruginosa; assay: Antibacterial activity against Pseudomonas aeruginosa assessed as growth inhibition at 100 ug/well after 24 hrs by agar well diffusion method; conditions: for zone of inhibition at 100 µg/disc: read-out: DIZ; in short: as §1
# [10] = tested on: Klebsiella pneumoniae; assay: Antibacterial activity against Klebsiella pneumoniae assessed as growth inhibition at 25 ug/well after 24 hrs by agar well diffusion method; conditions: for zone of inhibition at 25 µg/disc: read-out: DIZ; in short: as §1
# [11] = tested on: Klebsiella pneumoniae; assay: Antibacterial activity against Klebsiella pneumoniae assessed as growth inhibition at 50 ug/well after 24 hrs by agar well diffusion method; conditions: for zone of inhibition at 50 µg/disc: read-out: DIZ; in short: as §1
# [12] = tested on: Klebsiella pneumoniae; assay: Antibacterial activity against Klebsiella pneumoniae assessed as growth inhibition at 100 ug/well after 24 hrs by agar well diffusion method; conditions: for zone of inhibition at 100 µg/disc: read-out: DIZ; in short: as §1
# [13] = tested on: Aspergillus niger; assay: Antifungal activity against Aspergillus niger assessed as inhibition of spore germination at 25 ug/well after 48 hrs by agar well diffusion method; conditions: for zone of inhibition at 25 µg/disc: read-out: DIZ
# In short: (§2)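 Well diffusion using 6 mm bored wells loaded with DMSO solutions at three per-well amounts, with a DMSO negative control. Plates were held at 28 °C for 48 h, then zone of inhibition diameter was measured in mm. Runs were in duplicate and averaged.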
# [14] = tested on: Aspergillus niger; assay: Antifungal activity against Aspergillus niger assessed as inhibition of spore germination at 50 ug/well after 48 hrs by agar well diffusion method; conditions: for zone of inhibition at 50 µg/disc: read-out: DIZ; in short: as §2
Structure (SMILES),zone of inhibition at 25 µg/disc [1] [mm],zone of inhibition at 50 µg/disc [2] [mm],zone of inhibition at 100 µg/disc [3] [mm],zone of inhibition at 25 µg/disc [4] [mm],zone of inhibition at 50 µg/disc [5] [mm],zone of inhibition at 100 µg/disc [6] [mm],growth inhibition (GI) [7],growth inhibition (GI) [8],zone of inhibition at 100 µg/disc [9] [mm],zone of inhibition at 25 µg/disc [10] [mm],zone of inhibition at 50 µg/disc [11] [mm],zone of inhibition at 100 µg/disc [12] [mm],zone of inhibition at 25 µg/disc [13] [mm],zone of inhibition at 50 µg/disc [14] [mm],zone of inhibition at 25 µg/disc [7] [mm],zone of inhibition at 50 µg/disc [8] [mm],also measured
c1ccc(-c2coc(Nc3cc(-c4ccccc4)n(-c4nc(-c5ccccc5)cs4)n3)n2)cc1,8,10,13,8,10,12,inactive,inactive,6,8,10,13,9,10,–,–,–
Cc1ccc(-c2c[nH]c(Nc3cc(-c4ccc(C)cc4)n(C(N)=S)n3)n2)cc1,10,12,14,9,10,13,inactive,inactive,7,10,12,14,14,15,–,–,–
Cc1ccc(-c2csc(NC3=NN(C(N)=S)[C@@H](c4ccc(C)cc4)C3)n2)cc1,–,–,–,–,–,–,inactive,inactive,–,–,–,–,–,–,–,–,growth inhibition (GI) [1]: inactive; growth inhibition (GI) [2]: inactive; growth inhibition (GI) [3]: inactive; growth inhibition (GI) [4]: inactive; growth inhibition (GI) [5]: inactive; growth inhibition (GI) [6]: inactive; growth inhibition (GI) [9]: inactive; growth inhibition (GI) [10]: inactive; growth inhibition (GI) [11]: inactive; growth inhibition (GI) [12]: inactive; growth inhibition (GI) [13]: inactive; zone of inhibition [14]: inactive
NC(=S)n1nc(Nc2nc(-c3ccc(Cl)cc3)co2)cc1-c1ccc(Cl)cc1,15,17,19,15,16,19,–,–,12,16,17,20,10,11,8,9,–
NC(=S)n1nc(Nc2nc(-c3ccccc3)cs2)cc1-c1ccccc1,22,25,26,21,22,24,–,–,17,23,25,28,17,19,12,15,–
Cc1ccc(-c2csc(Nc3cc(-c4ccc(C)cc4)n(-c4nc(-c5ccc(C)cc5)cs4)n3)n2)cc1,14,15,18,14,15,18,–,–,11,14,15,18,15,16,7,8,–
